Assay results from paper PMC9530961 (Molecular Therapy. Nucleic Acids, 2022).

What was measured:
CSNK2A1 mRNA [1] = assay: qPCR gene silencing in OVCAR3 cells; type: cell-based; conditions: 48 h, 10% FBS
Outline: (§1)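 Cells were seeded at 50,000/well and treated with peptide complexes of CSNK2A1-targeting or non-targeting siRNA at increasing N:P ratios in McCoy's 5A/DMEM with 10% FBS. Medium was replaced after a PBS wash at 24 h, for 48 h total. CSNK2A1 mRNA was quantified by TaqMan qRT-PCR with 18S as reference.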

RNase A = target: T1, RNase A (Bos taurus, UniProt P61823); assay: Protection of siRNA from RNase A degradation, agarose gel electrophoresis; type: in vitro ADME; conditions: complexes with siNT, 5 μg/mL RNase A, 37°C, 1 h, 6% SDS
T1 sequence (P61823 27-150): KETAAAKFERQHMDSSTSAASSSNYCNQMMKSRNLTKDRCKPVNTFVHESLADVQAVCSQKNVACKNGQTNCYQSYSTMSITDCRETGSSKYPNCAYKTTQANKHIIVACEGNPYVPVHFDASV
Outline: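 Non-targeting siRNA (10 μM solution) was mixed with each peptide (10 μM solution in RNase-free water) at several N:P ratios and held 20 min at room temperature. Complexes or free siRNA were left untreated or exposed to 5 μg/mL RNase A at 37°C for 1 h, then dissociated with 6% SDS. Samples were run on 2% agarose at 100 V, ethidium bromide-stained and imaged for intact siRNA.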

[2] = tested on: MCF10a breast epithelial cells; assay: Cell viability of healthy cells; type: cell-based; conditions: 48 h
CSNK2A1 mRNA [3] = assay: qPCR gene silencing in CAOV3 cells; type: cell-based; conditions: CAOV3, 80:1 N:P ratio, 48 h
Outline: as §1

WEADIVADIVADIVAGGG-(d)RRRRRRRRR [DIVA3]
CSNK2A1 mRNA silencing efficacy (CSNK2A1 mRNA [1]; OVCAR3, siCSNK2A1 complex at 60:1 versus siNT complex): 47%

WEADIVADIVHDIVADIVAGGG-(d)RRRRRRRRR [DIV3H]
CSNK2A1 mRNA silencing efficacy (CSNK2A1 mRNA [1]; OVCAR3, siCSNK2A1 complex at 80:1 versus siNT complex): 72%

WEADIVADIVWDIVADIVAGGG-(d)RRRRRRRRR [DIV3W]
siRNA degradation after incubation with RNase A (RNase A): Minimal degradation | cytotoxic effects on healthy cells [2]: no cytotoxic effects were observed | CSNK2A1 mRNA knockdown, maximum (CSNK2A1 mRNA [3]): 80%
